Counter-ions that a name gives are not always drawn. Like-named read-outs stand apart in the source and are kept apart here. Values belong to the molecule of their own block, whether it stands above or below them.
Tests used:
rat Mrp2 (rMrp2) = rat Mrp2 (rMrp2) (Rattus norvegicus, UniProt Q63120); test: Inhibition of CDF uptake into rMrp2 membrane vesicles; assay type: biochemical; conditions: read-out: IC50, CDF uptake into vesicles expressing Mrp2; geometric mean, 95% CL 58.2–80.7, n = 4
[1] = tested on: hepatic uptake and biliary excretion of gadoxetate; assay type: in vivo, rat; conditions: for Vmax, gadoxetate efflux into bile / k1, rate of gadoxetate uptake into the hepatocyte: mean ± SEM
Procedure, shortened: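 Rats (298 ± 26 g), six per group, got vehicle (water, 0.5% w/v HPMC/0.1% w/v polysorbate 80) or suspended compound by oral gavage (20–2000 mg/kg). Anaesthetised 30 min post-dose; DCE-MRI began 60 min post-dose, gadoxetate given by tail-vein pump at t = 5 min, acquisition run to 60 min (1 min/volume). Hepatocyte signal derived from liver and spleen signals using extracellular fraction; k1, Vmax, KM fitted by least-squares per dose group.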

liver = test: Liver pathology analysis; assay type: in vivo; conditions: CKA 20, 200 or 500 mg/kg oral, rat
rat Bsep (rBsep) = molecular target: T1, rat Bsep (rBsep) (Rattus norvegicus, UniProt O70127); test: Inhibition of [3H]-taurocholate uptake into rBsep membrane vesicles; assay type: biochemical; conditions: read-out: IC50, [3H]-taurocholate uptake into vesicles expressing rBsep; geometric mean, 95% CL 109.8–153.2, n = 5
T1 sequence (O70127 1-1321): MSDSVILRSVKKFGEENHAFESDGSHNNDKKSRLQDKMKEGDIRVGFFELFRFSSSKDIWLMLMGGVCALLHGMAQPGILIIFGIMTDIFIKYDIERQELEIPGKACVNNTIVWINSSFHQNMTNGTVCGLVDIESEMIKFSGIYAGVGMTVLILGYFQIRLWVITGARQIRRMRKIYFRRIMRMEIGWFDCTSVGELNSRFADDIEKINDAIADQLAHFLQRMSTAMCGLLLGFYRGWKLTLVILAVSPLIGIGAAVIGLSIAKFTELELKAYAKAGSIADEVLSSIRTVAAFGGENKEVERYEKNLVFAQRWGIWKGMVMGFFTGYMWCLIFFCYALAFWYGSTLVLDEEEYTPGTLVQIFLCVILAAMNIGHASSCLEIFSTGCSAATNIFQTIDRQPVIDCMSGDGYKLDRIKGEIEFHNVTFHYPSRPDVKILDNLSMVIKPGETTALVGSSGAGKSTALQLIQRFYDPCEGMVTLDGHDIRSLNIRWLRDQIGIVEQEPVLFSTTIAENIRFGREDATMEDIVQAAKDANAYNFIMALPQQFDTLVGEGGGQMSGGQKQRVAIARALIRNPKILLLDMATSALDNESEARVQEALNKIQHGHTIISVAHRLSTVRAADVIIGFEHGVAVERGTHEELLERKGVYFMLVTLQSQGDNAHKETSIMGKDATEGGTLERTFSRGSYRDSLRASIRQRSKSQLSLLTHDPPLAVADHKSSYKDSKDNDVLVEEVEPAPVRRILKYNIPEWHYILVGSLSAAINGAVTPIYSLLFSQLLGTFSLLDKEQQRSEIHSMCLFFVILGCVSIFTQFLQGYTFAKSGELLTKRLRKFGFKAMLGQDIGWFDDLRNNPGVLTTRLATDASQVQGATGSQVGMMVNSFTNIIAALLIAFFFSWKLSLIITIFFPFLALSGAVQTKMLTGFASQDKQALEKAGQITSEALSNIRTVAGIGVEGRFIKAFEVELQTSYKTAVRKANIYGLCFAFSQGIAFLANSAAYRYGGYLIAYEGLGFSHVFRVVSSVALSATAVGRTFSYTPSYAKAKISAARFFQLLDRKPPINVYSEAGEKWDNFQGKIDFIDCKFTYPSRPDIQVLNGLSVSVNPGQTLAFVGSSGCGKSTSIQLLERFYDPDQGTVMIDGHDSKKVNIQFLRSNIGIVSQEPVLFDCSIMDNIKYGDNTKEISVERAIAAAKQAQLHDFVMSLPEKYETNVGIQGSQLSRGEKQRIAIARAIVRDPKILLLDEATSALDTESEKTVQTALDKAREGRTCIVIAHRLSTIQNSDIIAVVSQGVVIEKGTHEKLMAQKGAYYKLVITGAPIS

[2] = Plasma chemistry analysis after CKA; assay type: in vivo, rat
[3] = tested on: gadoxetate-induced MRI liver enhancement; conditions: rats, cited from earlier work; for maximum hepatic MRI signal enhancement by gadoxetate: administration of OATP inhibitors
[4] = tested on: relative liver MRI signal enhancement; conditions: healthy volunteers; cited from earlier work
[5] = 4.7 T, plasma value assumed for liver and spleen; cited from earlier work
[6] = Gadopentetate DCE-MRI estimation of volume fraction of extracellular space; assay type: in vivo, rat; conditions: gadopentetate 100 µmol/kg i.v., five rats, haematocrit 0.45, mean ± SEM
Procedure, shortened: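 Healthy rats (282 ± 9 g). IntraGate FLASH DCE-MRI: ten 2 mm slices, TR 60.3 ms, TE 1.4 ms, flip 30°, 1 min/volume. Contrast given by tail-vein pump (5 ml/min) 5 min after acquisition start; acquisition continuous for 45 min. ve taken as the tissue/plasma AUC ratio, with plasma concentration equal to whole-blood concentration/(1 − Hct). Isoflurane overdose afterwards.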

[7] = rats; cited from earlier work
[8] = humans; cited from earlier work
[9] = CKA 20 mg/kg oral, rat, gadoxetate 25 µmol/kg i.v.
[10] = CKA 200 mg/kg oral, rat, gadoxetate 25 µmol/kg i.v.
[11] = CKA 500 mg/kg oral, rat, gadoxetate 25 µmol/kg i.v.
[12] = CKA 2000 mg/kg oral, rat, gadoxetate 25 µmol/kg i.v.
[13] = gadoxetate 25 µmol/kg i.v. in rats given vehicle only (no CKA)

Sequence of rat Mrp2 (rMrp2) (Q63120 whole entry): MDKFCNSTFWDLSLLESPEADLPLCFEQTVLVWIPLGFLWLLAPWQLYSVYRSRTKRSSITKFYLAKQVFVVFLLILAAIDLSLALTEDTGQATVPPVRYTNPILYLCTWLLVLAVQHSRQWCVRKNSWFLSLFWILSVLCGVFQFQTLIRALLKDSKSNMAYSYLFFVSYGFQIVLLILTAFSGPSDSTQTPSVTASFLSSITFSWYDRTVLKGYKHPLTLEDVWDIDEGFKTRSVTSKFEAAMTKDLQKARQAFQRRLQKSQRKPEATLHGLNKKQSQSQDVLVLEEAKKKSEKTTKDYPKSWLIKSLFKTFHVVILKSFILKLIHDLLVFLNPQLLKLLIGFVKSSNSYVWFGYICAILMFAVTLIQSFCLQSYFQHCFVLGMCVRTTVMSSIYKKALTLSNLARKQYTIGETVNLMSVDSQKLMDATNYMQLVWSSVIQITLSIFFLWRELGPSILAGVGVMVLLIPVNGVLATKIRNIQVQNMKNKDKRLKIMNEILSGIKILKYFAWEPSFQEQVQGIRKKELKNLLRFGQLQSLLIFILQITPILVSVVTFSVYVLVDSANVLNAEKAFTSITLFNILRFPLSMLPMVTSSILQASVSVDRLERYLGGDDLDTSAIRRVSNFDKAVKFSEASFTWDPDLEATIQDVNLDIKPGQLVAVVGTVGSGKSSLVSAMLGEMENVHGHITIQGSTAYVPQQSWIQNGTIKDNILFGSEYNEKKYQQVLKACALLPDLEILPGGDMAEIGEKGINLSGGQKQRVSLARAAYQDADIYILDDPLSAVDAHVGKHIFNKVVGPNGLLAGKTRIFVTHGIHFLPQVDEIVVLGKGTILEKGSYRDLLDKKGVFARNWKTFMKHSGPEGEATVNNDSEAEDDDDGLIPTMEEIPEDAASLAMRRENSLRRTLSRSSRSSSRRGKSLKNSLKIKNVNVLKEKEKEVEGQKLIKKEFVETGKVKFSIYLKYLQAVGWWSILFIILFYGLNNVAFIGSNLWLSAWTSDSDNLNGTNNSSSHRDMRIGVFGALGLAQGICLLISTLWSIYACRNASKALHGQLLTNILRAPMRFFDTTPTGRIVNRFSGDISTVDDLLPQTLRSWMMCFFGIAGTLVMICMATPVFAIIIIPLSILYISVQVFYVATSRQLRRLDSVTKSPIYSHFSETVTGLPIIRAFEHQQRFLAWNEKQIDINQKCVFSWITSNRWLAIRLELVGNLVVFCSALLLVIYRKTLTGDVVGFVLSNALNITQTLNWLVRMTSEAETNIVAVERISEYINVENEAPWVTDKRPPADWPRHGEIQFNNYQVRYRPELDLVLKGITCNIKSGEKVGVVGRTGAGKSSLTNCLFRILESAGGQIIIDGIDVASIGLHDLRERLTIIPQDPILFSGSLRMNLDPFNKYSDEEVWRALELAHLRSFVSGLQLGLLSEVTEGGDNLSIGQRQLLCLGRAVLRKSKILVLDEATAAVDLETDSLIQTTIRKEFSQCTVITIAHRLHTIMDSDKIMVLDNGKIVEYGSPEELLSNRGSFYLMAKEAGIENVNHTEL

IC50 (rat Mrp2 (rMrp2)): 68.5 µM | effect on the kinetic parameters k1, Vmax and KM of gadoxetate ([1]; CKA 20 mg/kg oral, compared with vehicle): no significant effect | Vmax, gadoxetate efflux into bile [1, 9]: 2.9 ± 0.4 µmol/s | k1, rate of gadoxetate uptake into the hepatocyte [1, 9]: 26.1 ± 3.3 µmol/s | Vmax, gadoxetate efflux into bile [1, 10]: 0.6 ± 0.2 µmol/s | k1, rate of gadoxetate uptake into the hepatocyte [1, 10]: 6.6 ± 1.9 µmol/s | gadoxetate enhancement of the bowel (images) ([1]; CKA 500 mg/kg oral): no enhancement | Vmax, gadoxetate efflux into bile [1, 11]: 0.1 ± 0.1 µmol/s | k1, rate of gadoxetate uptake into the hepatocyte [1, 11]: 1.7 ± 0.4 µmol/s | Vmax, gadoxetate efflux into bile [1, 12]: 0.1 ± 0.1 µmol/s | k1, rate of gadoxetate uptake into the hepatocyte [1, 12]: 1.2 ± 0.2 µmol/s | rate of gadoxetate uptake into the liver and clearance from the liver into the GI tract (images) ([1]; CKA 200 and 500 mg/kg oral, compared with vehicle): marked and dose-dependent reduction | plasma bile acids ([2]; CKA 20-2000 mg/kg oral, rat): marked dose-dependent increases | plasma total bilirubin ([2]; CKA 20-2000 mg/kg oral, rat): marked dose-dependent increases
Compound: O=C(O)c1cc2cc(O)ccc2n1Cc1ccc(Cl)c(C(F)(F)F)c1 [CKA, 1-(4-chloro-3-trifluoromethyl-benzyl)-5-hydroxy-1-H-indole-2-carboxylic acid]
liver histology (H&E liver sections) (liver): no histological features indicative of drug-induced hepatotoxicity | IC50 (rat Bsep (rBsep)): 130 µM | plasma ALT levels ([2]; CKA 20-2000 mg/kg oral, rat, most evident at 500 and 2000 mg/kg): dose-related increase | plasma ALT value ([2]; single animal with necrosis, CKA 2000 mg/kg): 344 IU/l

Compound: C=CC1=C(C)/C(=C/c2[nH]c(Cc3[nH]c(/C=C4\NC(=O)C(C)=C4C=C)c(C)c3CCC(=O)O)c(CCC(=O)O)c2C)NC1=O [bilirubin]
maximum hepatic MRI signal enhancement by gadoxetate [3]: reduction

Compound: O=C1OC(c2ccc(O)c(S(=O)(=O)O)c2)(c2ccc(O)c(S(=O)(=O)O)c2)c2c(Br)c(Br)c(Br)c(Br)c21 [bromosulfophthalein]
maximum hepatic MRI signal enhancement by gadoxetate [3]: reduction

Compound: N.N.[Cl][Pt][Cl] [cisplatin]
maximum hepatic MRI signal enhancement by gadoxetate [3]: reduction

Compound: COc1cccc2c1C(=O)c1c(O)c3c(c(O)c1C2=O)C[C@@](O)(C(=O)CO)C[C@@H]3O[C@H]1C[C@H](N)[C@H](O)[C@H](C)O1 [doxorubicin hydrochloride]
maximum hepatic MRI signal enhancement by gadoxetate [3]: reduction

Compound: CC[C@H]1OC(=O)[C@H](C)[C@@H](O[C@H]2C[C@@](C)(OC)[C@@H](O)[C@H](C)O2)[C@H](C)[C@@H](O[C@@H]2O[C@H](C)C[C@H](N(C)C)[C@H]2O)[C@](C)(O)C[C@@H](C)C(=O)[C@H](C)[C@@H](O)[C@]1(C)O [erythromycin]
relative liver MRI signal enhancement versus control subjects [4]: did not show a statistically significant difference

Compound: C[C@]12CC[C@@H]3c4ccc(O)cc4CC[C@H]3[C@@H]1CC[C@@H]2O[C@@H]1O[C@H](C(=O)O)[C@@H](O)[C@H](O)[C@H]1O [estradiol 17-β-D-glucuronide]
gadoxetate-induced MRI liver enhancement ([3]; single administration): transiently prolonged

liver fractional extracellular space (AUC ratio tissue/plasma) [6]: 0.23 ± 0.02 | spleen fractional extracellular space (AUC ratio tissue/plasma) [6]: 0.43 ± 0.02
Compound: O=C([O-])CN(CCN(CC(=O)[O-])CC(=O)O)CCN(CC(=O)[O-])CC(=O)O.[Gd+3] [gadopentetate]
relaxivity r1 [5]: 3.8 s⁻¹ mM⁻¹

Vmax, gadoxetate efflux into bile [1, 13]: 2.9 ± 0.3 µmol/s | k1, rate of gadoxetate uptake into the hepatocyte [1, 13]: 29.4 ± 3.0 µmol/s
Compound: CCOc1ccc(C[C@@H](CN(CCN(CC(=O)[O-])CC(=O)[O-])CC(=O)[O-])N(CC(=O)[O-])CC(=O)[O-])cc1.[Gd+3].[H+].[H+] [gadoxetate]
relaxivity r1 [5]: 5.9 s⁻¹ mM⁻¹ | gadoxetate clearance, biliary [7]: 70% | gadoxetate clearance, renal [7]: 30% | excreted via each route (biliary, renal) [8]: 50%

Compound: C[C@]12C=CC(=O)C=C1CC[C@@H]1[C@@H]2[C@@H](O)C[C@@]2(C)[C@H]1CC[C@]2(O)C(=O)CO [prednisolone]
maximum hepatic MRI signal enhancement by gadoxetate [3]: reduction

Compound: CC(C)NCC(O)COc1cccc2ccccc12 (stereo not shown) [propranolol hydrochloride]
maximum hepatic MRI signal enhancement by gadoxetate [3]: reduction

Compound: CO[C@H]1/C=C/O[C@@]2(C)Oc3c(C)c(O)c4c(O)c(c(/C=N/N5CCN(C)CC5)c(O)c4c3C2=O)NC(=O)/C(C)=C\C=C\[C@H](C)[C@H](O)[C@@H](C)[C@@H](O)[C@@H](C)[C@H](OC(C)=O)[C@@H]1C [rifampicin]
maximum hepatic MRI signal enhancement by gadoxetate [3]: reduction

Compound: CO[C@H]1/C=C/O[C@@]2(C)Oc3c(C)c(O)c4c(O)c(cc(O)c4c3C2=O)NC(=O)/C(C)=C\C=C\[C@H](C)[C@H](O)[C@@H](C)[C@@H](O)[C@@H](C)[C@H](OC(C)=O)[C@@H]1C [rifamycin]
maximum hepatic MRI signal enhancement by gadoxetate [3]: reduction

From article PMC3817526 (Nmr in Biomedicine, 2013)
